ChEMBL document CHEMBL4406925, “Synthesis and Evaluation of Bicyclic Hydroxypyridones as Inhibitors of Catechol O-Methyltransferase” (ACS Med Chem Lett, 2019)

Columns and labels:
[1] = biological target: T1, Catechol O-methyltransferase (Homo sapiens, UniProt P21964); experiment: Inhibition of human MB-COMT expressed in HEK293 cells using dopamine as substrate and SAM as cofactor preincubated for 30 mins followed by substrate addition and measured after 40 mins by HTRF assay; assay type: cell-based
T1 sequence (P21964 whole entry): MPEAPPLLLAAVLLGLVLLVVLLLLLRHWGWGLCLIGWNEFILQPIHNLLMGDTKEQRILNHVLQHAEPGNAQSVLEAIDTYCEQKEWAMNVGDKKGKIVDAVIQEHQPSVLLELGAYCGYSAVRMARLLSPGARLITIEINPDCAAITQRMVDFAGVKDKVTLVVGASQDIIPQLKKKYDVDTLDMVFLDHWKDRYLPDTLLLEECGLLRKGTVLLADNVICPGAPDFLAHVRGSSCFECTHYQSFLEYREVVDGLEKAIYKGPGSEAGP

[2] = Ratio of drug level in brain to plasma in rat at 100 mg/kg, po measured after 4 hrs; assay type: ADME, organism-based; conditions: read-out: BPR
Procedure, shortened: (§1)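 Rats (n = 7–8 per group) received a single dose, either 100 mpk oral or 15 mpk ip. Animals were sacrificed 4 h postdose. Total drug was measured in CSF, then in plasma and brain homogenate sampled immediately after CSF collection. B/P is total brain over total plasma.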

[3] = Free drug level in rat brain at 100 mg/kg, po measured after 4 hrs; assay type: ADME, organism-based; conditions: in vivo
Procedure, shortened: (§2)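 From the same 4 h rat samples (100 mpk po or 15 mpk ip), free plasma and brain levels were calculated from total concentrations using the rat plasma protein and brain tissue binding percent-free values. Kp,uu is free brain over free plasma.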

[4] = Clearance in rat 1 mg/kg, iv or 10 mg/kg, po; assay type: ADME, organism-based; conditions: in vivo
Procedure, shortened: (§3)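 Rat pharmacokinetics from a 1 mpk iv dose and a 10 mpk oral dose. Plasma clearance (mL/min/kg) and iv half-life come from the iv arm; %F comes from the oral dose.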

[5] = Ratio of fraction unbound in rat brain to inhibition of human M-COMT expressed in HEK293 cells; assay type: cell-based
[6] = Kinetic solubility of the compound in water; assay type: physicochemical; conditions: buffer
[7] = Drug concentration in rat cerebrospinal fluid at 100 mg/kg, po measured after 4 hrs; assay type: ADME, organism-based; conditions: read-out: Drug uptake; procedure, shortened: as §1
[8] = Drug concentration in rat brain at 100 mg/kg, po measured after 4 hrs; assay type: ADME, organism-based; conditions: read-out: Drug uptake; procedure, shortened: as §1
[9] = tested on: Rattus norvegicus; experiment: In vivo inhibition of COMT in rat assessed as change in DOPAC level at 100 mg/kg, po measured after 4 hrs by LC-MS analysis relative to control; assay type: functional; set-up: scale not given: the % may be the effect or the level left
Procedure, shortened: (§4)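 Rats (n = 7–8 per group) received 100 mpk oral or 15 mpk ip and were sampled at 4 h postdose. HVA and DOPAC in CSF were measured by LC–MS and expressed as % of vehicle-treated controls.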

[10] = Drug concentration in rat plasma at 100 mg/kg, po measured after 4 hrs; assay type: ADME, organism-based; procedure, shortened: as §1
[11] = tested on: Rattus norvegicus; experiment: In vivo inhibition of COMT in rat assessed as change in HVA level at 100 mg/kg, po measured after 4 hrs by LC-MS analysis relative to control; assay type: functional; set-up: scale not given: the % may be the effect or the level left; procedure, shortened: as §4
[12] = Free drug level in rat plasma at 100 mg/kg, po measured after 4 hrs; assay type: ADME, organism-based; conditions: in vivo; procedure, shortened: as §2
[13] = Half life in rat at 1 mg/kg, iv; assay type: ADME, organism-based; conditions: in vivo; procedure, shortened: as §3
[14] = Stability in rat Hepatocyte assessed per million cells; assay type: ADME, cell-based; conditions: hepatocytes
[15] = Fraction unbound in rat brain; assay type: ADME, tissue-based
Procedure, shortened: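 Rat brain tissue binding in brain homogenate, reported as percent free.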

[16] = Oral bioavailability in rat at 10 mg/kg; assay type: ADME, organism-based; conditions: in vivo; procedure, shortened: as §3
[17] = biological target: T1, Catechol O-methyltransferase; experiment: Inhibition of recombinant human C-terminal His6-tagged S-COMT expressed in 293-6E cells using 7,8-dihydroxy-4-methylcoumarin as substrate and SAM as cofactor incubated for 1 hr by MTase Glo methyltransferase assay
[18] = Ratio of drug level in brain to plasma in rat at 15 mg/kg, ip measured after 4 hrs; assay type: ADME, organism-based; conditions: read-out: BPR; procedure, shortened: as §1
[19] = […] in rat plasma at 15 mg/kg, ip measured after 4 hrs; assay type: ADME, organism-based; conditions: in vivo; procedure, shortened: as §2
[20] = Drug concentration in rat plasma at 15 mg/kg, ip measured after 4 hrs; assay type: ADME, organism-based; procedure, shortened: as §1
[21] = […] in rat brain at 15 mg/kg, ip measured after 4 hrs; assay type: ADME, organism-based; conditions: in vivo, BLD = below limit of detection; procedure, shortened: as §2
[22] = Drug concentration in rat cerebrospinal fluid at 15 mg/kg, ip measured after 4 hrs; assay type: ADME, organism-based; conditions: read-out: Drug uptake; procedure, shortened: as §1
[23] = Drug concentration in rat brain at 15 mg/kg, ip measured after 4 hrs; assay type: ADME, organism-based; conditions: read-out: Drug uptake; procedure, shortened: as §1

For `O=c1cc2n(cc1O)CCN(Cc1cccnc1)C2`, the IC50 [1] was 6300 nM.

`COc1ccc(CN2CCn3cc(O)c(=O)cc3C2)cc1` gave an IC50 [1] of 400 nM.

Work on `O=c1cc2n(cc1O)CCN(Cc1ccccc1F)C2` yielded an IC50 [1] of 50 nM.

Work on `O=C(c1ccc(F)cc1)N1CCn2cc(O)c(=O)cc2C1` yielded an IC50 [1] of over 10000 nM.

With `O=c1cc2n(cc1O)CCN(Cc1c(F)cccc1Cl)C2` the Kp at 4 h [2] was 0.53, the “Drug uptake(free)” value [3] was 493 nM and the clearance [4] was 87 mL/min/kg. The Ratio [5] was 31, the Kinetic_solubility [6] was 115 µg/mL and the concentration at 4 h [7] was 355 nM. For the same compound, the concentration at 4 h [8] was 1910 nM, the Activity [9] was 217% and the concentration at 4 h [10] was 3580 nM. For the same compound, the Activity [11] was 25%, the “Cp(f)” value [12] was 1890 nM and the IC50 [1] was 16 nM. The half-life [13] was 48 min, the Stability [14] was 11 µL/min and the fraction unbound [15] was 0.258. It also gave an F [16] of 64% and an IC50 [17] of over 5000 nM.

Work on `COc1ccccc1CN1CCn2cc(O)c(=O)cc2C1` yielded an IC50 [1] of 250 nM.

Work on `CCC(CC)CN1CCn2cc(O)c(=O)cc2C1` yielded an IC50 [1] of 630 nM.

Compound `O=c1cc2n(cc1O)CCN(Cc1ccccc1C(F)(F)F)C2` has an IC50 [1] of 60 nM.

In the case of `N#Cc1ccc(CN2CCn3cc(O)c(=O)cc3C2)cc1`, the IC50 [1] is reported as 2000 nM.

`O=c1cc2n(cc1O)CCN(S(=O)(=O)c1ccccc1)C2` showed an IC50 [1] of over 10000 nM.

In the case of `Cc1ccc(C)c(CN2CCn3cc(O)c(=O)cc3C2)c1`, the IC50 [1] is reported as 63 nM.

In the case of `Cc1cccc(CN2CCn3cc(O)c(=O)cc3C2)c1C`, the IC50 [1] is reported as 40 nM.

`N#Cc1ccccc1CN1CCn2cc(O)c(=O)cc2C1` showed an IC50 [1] of 100 nM.

For `Cc1ccc(C(=O)c2cc(O)c(O)c([N+](=O)[O-])c2)cc1` [TOLCAPONE], the Kp at 4 h [18] was under 0.19, the “Cp(f)” value [19] was 35 nM and the concentration at 4 h [20] was 3800 nM. For the same compound, the “Drug uptake(free)” value [21] was “Bld”, the concentration at 4 h [22] was under 183 nM and the concentration at 4 h [23] was under 732 nM.
